PKD1 kinase inh: inhibitors of human PKD1 kinase, biochemical, fluorescence polarization; Serine/threonine-protein kinase D1 (Homo sapiens), Q15139; PKD1 kinase fluorescence polarization assay; inhibition, % (no concentration beside the values); 200,000 compounds, 0.056% hits; in the data active = inhibition above about 50%
Target sequence (Q15139 whole entry, looked up): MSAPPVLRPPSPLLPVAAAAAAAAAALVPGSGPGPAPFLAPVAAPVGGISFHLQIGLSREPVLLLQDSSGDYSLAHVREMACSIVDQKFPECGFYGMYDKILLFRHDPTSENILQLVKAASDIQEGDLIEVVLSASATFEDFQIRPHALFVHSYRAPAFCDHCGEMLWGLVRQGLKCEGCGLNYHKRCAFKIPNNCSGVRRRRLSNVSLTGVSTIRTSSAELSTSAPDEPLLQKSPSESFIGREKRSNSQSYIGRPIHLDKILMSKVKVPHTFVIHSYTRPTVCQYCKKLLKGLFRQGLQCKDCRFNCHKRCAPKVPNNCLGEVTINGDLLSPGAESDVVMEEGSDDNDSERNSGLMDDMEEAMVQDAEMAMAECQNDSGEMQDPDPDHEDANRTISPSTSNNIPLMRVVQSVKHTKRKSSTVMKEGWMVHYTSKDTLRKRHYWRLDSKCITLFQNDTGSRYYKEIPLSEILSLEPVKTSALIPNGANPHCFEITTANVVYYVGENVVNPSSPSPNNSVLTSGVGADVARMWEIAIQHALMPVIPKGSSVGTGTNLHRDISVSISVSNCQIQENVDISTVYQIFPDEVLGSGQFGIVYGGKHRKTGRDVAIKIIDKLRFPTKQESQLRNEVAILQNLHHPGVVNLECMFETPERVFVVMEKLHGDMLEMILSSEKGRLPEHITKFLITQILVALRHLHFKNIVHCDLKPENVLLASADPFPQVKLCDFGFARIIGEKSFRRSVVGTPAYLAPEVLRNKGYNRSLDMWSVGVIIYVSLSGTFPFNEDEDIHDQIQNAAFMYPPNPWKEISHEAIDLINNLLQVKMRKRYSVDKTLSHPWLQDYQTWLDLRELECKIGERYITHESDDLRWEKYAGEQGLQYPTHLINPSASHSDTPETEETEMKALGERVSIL
p97 ATPase inh: inhibitors of human p97 ATPase, primary screen, biochemical | Transitional endoplasmic reticulum ATPase (Homo sapiens), P55072 | recombinant p97 ATPase, Kinase-Glo ATP luminescence, 3 h | inhibition, % at 8 µM | 220,000 compounds, 0.42% hits | AID 1481, 2009; in the data active = inhibition above about 15%;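 also: 0% = DMSO vehicle and 100% = wells lacking enzyme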
RBBP9 inhibitor: human RBBP9 inhibitors, primary screen, biochemical, fluorescence polarization, FP-Rh probe, HTS; Serine hydrolase RBBP9 (Homo sapiens), O75884; 220,000 compounds, 0.2% hits; inhibition, % at 7.94 µM; recombinant RBBP9;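 active = inhibition above the campaign mean of all tested compounds plus 3 SD, cut at about 14% in these data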;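 also: plate controls were DMSO wells with RBBP9 for no effect and wells lacking RBBP9 protein for full effect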
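System: RBBP9 protein / Quantity: 2.5 µM RBBP9 dispensing solution, before mixing / Also added: Serine-hydrolase probe FP-Rh, 375 nM pre-mixing / Dosing: 7.94 µM single dose, 0.794% DMSO / Timing: enzyme-compound preincubation 30 min, then probe labeling 45 min, 25 °C / Signal: FP readout at 525/598 nm / Controls: DMSO-treated enzyme wells and wells lacking RBBP9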
PP5 inh: PP5 phosphatase inhibitors, primary screen, biochemical, fluorescence. Serine/threonine-protein phosphatase 5 (Homo sapiens), P53041. 320,000 compounds, 0.18% hits. AID 1987, 2009. purified PP5c, OMFP substrate fluorescence. inhibition, % at 6.7 µM;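 active = inhibition above the campaign's mean inhibition across all tested compounds plus 3 SD, cut at about 9.5% in these data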;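 also: 0% = DMSO only and 100% = 100 µM cantharidin control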
PP1 counter: PP1-alpha phosphatase inhibitors, primary screen, counter-screen for PP5 inhibitor project, biochemical, fluorescence, OMFP substrate, single point; Serine/threonine-protein phosphatase PP1-alpha catalytic subunit (Homo sapiens), P62136; purified PP1alpha; inhibition, % at 6.7 µM; 320,000 compounds, 0.9% hits; AID 2235, 2010;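 active = inhibition above the mean inhibition of all tested compounds plus 3 SD, computed separately for each screening campaign, cut at about 15% in these data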
Hsp70 act: Hsp70 transcriptional activators, primary screen, cell-based, HeLa, Hsp70 promoter luciferase, luminescence, 10 µM | HeLa Hsp70 promoter luciferase reporter; scaled: vehicle 0, proteasome-inhibitor control 100% | activation, % at 10 µM | 200,000 compounds, 0.04% hits | AID 1203, 2008;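 active = activation above the mean across all tested compounds plus 3 SD, cutoff set per campaign, cut at about 5.5% in these data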;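 also: 100% = MG132 at 30 µM as the positive control and 0% = DMSO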
PP1 confirm: PP1 phosphatase inhibitors, confirmation, biochemical, fluorescence, OMFP substrate, triplicate; purified PP1alpha; inhibition, % at 6.7 µM; shares compounds with PP1 counter; 1,900 compounds, 52% hits;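 active = mean PP1 inhibition above a set limit taken from the earlier primary screen, cut at about 15% in these data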
PP5 inh counter: PP5 phosphatase inhibition by PP1 hits, confirmation, counter-screen for PP1 inhibitor project, biochemical, fluorescence, triplicate. shares compounds with PP1 counter. purified PP5c, OMFP fluorescence. inhibition, % at 6.7 µM. 1,900 compounds, 4% hits;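 active = mean PP5 inhibition over triplicate wells above about 9.5% taken from the earlier PP1 screen, limit read from the data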
Active calls of the source: *; · = no result given. In the library only some 1.5% were active in any assay of this set; here they are far more common.

SMILES	PKD1 kinase inh	p97 ATPase inh	RBBP9 inhibitor	PP5 inh	PP1 counter	Hsp70 act	PP1 confirm	PP5 inh counter
O=C(NCCO)c1ccc2nc(-c3ccco3)c(-c3ccco3)nc2c1	-3	14	-1	0	2	0	·	·
O=c1ccc2cc3c([nH]c4ccc(Br)cc43)oc-2c1O	1	11	10	8	58*	0	37*	2
CCOC(=O)/C(C(N)=NCCCO)=C(/O)c1ccccc1	-10	0	-4	2	-3	0	·	·
O=C(Nc1nccs1)c1ccc(NC(=O)C2CC=CCC2C(=O)O)cc1 (stereo unspecified)	-1	4	-4	2	-2	0	·	·
COc1ccc([C@H]2Oc3cc(O)cc(O)c3C(=O)C2[C@@H]2C(=O)c3c(O)cc(O)cc3O[C@@H]2c2ccc(OC)cc2)cc1 (stereo partly specified)	·	·	·	5	25*	·	8	4
O=C(Nc1ccccc1Oc1cccnc1)C1CCCN(Cc2ccc(F)cc2)C1 (stereo unspecified)	·	·	·	0	50*	·	-2	-3
Cc1cccc(N2CCN(C(=O)c3ccc4c(c3)NC(=O)C(CSCc3cccc(F)c3)N4)CC2)c1C (stereo unspecified)	·	·	·	2	23*	·	29*	-2
Cc1[nH]n2c(=O)cc(C(C)C)nc2c1-c1ccccc1	-9	4	3	0	7	0	·	·
CCCCCc1c2c(cc(O)c1C(=O)O)OC(=O)c1c(cc(OC)cc1C(=O)CCCC)O2	2	3	-8	5	25*	0	28*	2
CCc1ccc(N=C2NC(=O)/C(=C/c3ccc(OCC(=O)O)cc3)S2)cc1	·	·	·	2	39*	·	3	-1
Cc1cc(C)cc(OCC(=O)OCC(=O)c2ccc3c(c2)NC(=O)CO3)c1	-8	0	-3	4	0	0	·	·
COc1ccc(/C=N/Nc2cc(C)nc(N3CCOCC3)n2)c(OC)c1	·	-1	-8	0	-2	·	·	·
O=C(CCC(=O)OCc1ccc(Br)cc1)Nc1ccccc1	1	3	0	2	3	0	·	·
CCCCN1C(=O)Cc2c1nc(N)c1c(N)nc(N(CCC)CCC)c(C#N)c21	-16	-1	7	15*	16*	0	8	0
O=C(Nc1ccc2nsnc2c1)N1CCCCCC1	3	-5	-4	0	1	0	·	·
c1ccc(N2CCN(Cc3ccnc4ccccc34)CC2)cc1	1	0	-12	2	7	0	·	·
O=C(CCN1C(=O)C2CCCCC2C1=O)N1CCN(S(=O)(=O)c2ccccc2)CC1 (stereo unspecified)	·	·	·	2	33*	·	-2	-1
Cc1cccc(NC(=O)c2cc3c(=O)n4ccccc4nc3s2)c1	·	·	·	0	0	·	·	·
COc1ccc(C2C(C#N)=C(N)N(c3sc4c(c3C#N)CCCC4)C3=C2C(=O)CC(C)(C)C3)cc1 (stereo unspecified)	-8	2	0	2	7	0	·	·
Cc1ccc(C(=O)Nc2nnc(CC(=O)N/N=C/c3ccc(O)c(O)c3)s2)cc1	·	·	·	-1	18*	·	9	-6
O=C1c2c(O)cccc2Cc2cccc(O)c21	·	·	·	2	35*	·	29*	-3
